The source of these data is ChEMBL document CHEMBL1158179, “Facile synthesis of dithiatetraaza-macrocycles of potential anti-inflammatory activity” (Eur J Med Chem, 2008).

In data set [1] the test system is Rattus norvegicus. In words: Antiinflammatory activity against carrageenan-induced paw edema in Wister albino rat at 50 mg/kg, ip administered 1 hr before inflammation induction assessed after 4 hrs. In kind it is functional. The note with it: route intraperitoneal. The gist of the method: (§1)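 Wistar albino rats of either sex (pregnant females excluded), 160–190 g, 6 per group, kept at 22 °C on a 12 h light/dark cycle. Agent in DMSO given i.p. 1 h before 0.1 ml of 1% carrageenan in saline was injected subcutaneously into the right hind paw. Controls got DMSO. Oedema was paw volume by plethysmometer minus initial volume. Values are % inhibition = (Vc−Vt)/Vc×100; means ± SE, one-way ANOVA with LSD, p<0.05.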
On the technique in general: Carrageenan injected into the paw causes an acute inflammation.

For data set [2], the system named is Rattus norvegicus. In words: Antiinflammatory activity against carrageenan-induced paw edema in Wister albino rat at 50 mg/kg, ip administered 1 hr before inflammation induction assessed after 4 hrs relative to indomethacin. Type of data set: functional. The note with it: route intraperitoneal. The method in brief: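 Same rat carrageenan paw oedema protocol: i.p. dosing in DMSO 1 h before carrageenan, with paw volume read by plethysmometer at 4 h. Potency is the % oedema inhibition of the test group divided by that of the indomethacin (10 mg/kg i.p.) group.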

For data set [3], the system named is Rattus norvegicus. Briefly: Antiinflammatory activity against carrageenan-induced paw edema in Wister albino rat at 10 mg/kg, ip administered 1 hr before inflammation induction assessed after 2 hrs. In kind it is functional. The note with it: route intraperitoneal. The method in brief:
as §1

Data set [4] concerns Rattus norvegicus. In words: Antiinflammatory activity against carrageenan-induced paw edema in Wister albino rat at 10 mg/kg, ip administered 1 hr before inflammation induction assessed after 1 hr. In kind it is functional. The settings on record: route intraperitoneal. The method in brief:
as §1

In data set [5] the test system is Rattus norvegicus. Briefly: Antiinflammatory activity against carrageenan-induced paw edema in Wister albino rat at 10 mg/kg, ip administered 1 hr before inflammation induction assessed after 4 hrs. In kind it is functional. The note with it: route intraperitoneal. The gist of the method:
as §1

Data set [6] deals with Rattus norvegicus. In words: Antiinflammatory activity against carrageenan-induced paw edema in Wister albino rat at 10 mg/kg, ip administered 1 hr before inflammation induction assessed after 3 hrs. The note with it: route intraperitoneal. In kind it is functional. The method in brief: as §1
Data set [7] has as its system Mus musculus. In words: Toxicity in albino mouse at 750 mg/kg, ip assessed as mortality after 24 hrs by LD50 standard method. In kind it is organism-based. On the set-up: dose 750 mg/kg, route intraperitoneal. The note with it: in vivo. The method in brief: (§2)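 Albino mice, 20-25 g, 9 groups of 6; test agents dissolved in DMSO and given intraperitoneally at 500, 750 and 1000 mg/kg body weight; controls received DMSO only. Toxic symptoms, mortality and postmortem findings recorded 24 h after administration; LD50 computed by formula from largest dose killing all animals, mean dead between successive groups, dose factor and group size.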

Data set [8] concerns Rattus norvegicus. In words: Antiinflammatory activity against carrageenan-induced paw edema in Wister albino rat at 50 mg/kg, ip administered 1 hr before inflammation induction assessed after 3 hrs. The settings on record: route intraperitoneal. In kind it is functional. The gist of the method:
as §1

The subject of data set [9] is Rattus norvegicus. In words: Antiinflammatory activity against carrageenan-induced paw edema in Wister albino rat at 50 mg/kg, ip administered 1 hr before inflammation induction assessed after 2 hrs. Type of data set: functional. The settings on record: route intraperitoneal. The method in brief: as §1
The test system of data set [10] is Rattus norvegicus. In words: Antiinflammatory activity against carrageenan-induced paw edema in Wister albino rat at 50 mg/kg, ip administered 1 hr before inflammation induction assessed after 1 hr. The settings on record: route intraperitoneal. In kind it is functional. The method in brief:
as §1

Data set [11] concerns Mus musculus. In words: Toxicity in albino mouse at 500 mg/kg, ip assessed as mortality after 24 hrs by LD50 standard method. In kind it is organism-based. More on the design: dose 500 mg/kg, route intraperitoneal. The note with it: in vivo. The gist of the method: as §2
Data set [12] concerns Mus musculus. In words: Toxicity in albino mouse at 1000 mg/kg, ip assessed as mortality after 24 hrs by LD50 standard method. More on the design: dose 1000 mg/kg, route intraperitoneal. The note with it: in vivo. Type of data set: organism-based. The method in brief: as §2

What is called inhibition in vivo is how much of the control response was suppressed. A high value points to a response far below the control. For `O=C(Nc1ccc(Cl)c(Cl)c1)Nc1ccccc1SCCCSc1ccccc1NC(=O)Nc1ccc(Cl)c(Cl)c1`, in the data set on Rattus norvegicus [1], the inhibition in vivo at 50 mg/kg turned out to be 28.3%. Further, the Ratio with Rattus norvegicus [2] is on record as 0.49.
Taken in the same sequence, the figures for `S=C(Nc1ccccc1)Nc1ccccc1SCCCSc1ccccc1NC(=S)Nc1ccccc1` were 38% and 0.66.
Taken in the same sequence, the figures for `O=C(Nc1ccccc1)Nc1ccccc1SCCCSc1ccccc1NC(=O)Nc1ccccc1` were 29.6% and 0.51.
Taken in the same sequence, the figures for `CCNC(=O)Nc1ccccc1SCCCSc1ccccc1NC(=O)NCC` were 42.1% and 0.73.
Turning to `COc1ccc2c(c1)c(CC(=O)O)c(C)n2C(=O)c1ccc(Cl)cc1` [INDOMETHACIN], the inhibition in vivo at 10 mg/kg was 48.2% with Rattus norvegicus [3], 50.5% in the data set on Rattus norvegicus [4], 57.6% with Rattus norvegicus [5] and 50.1% in the data set on Rattus norvegicus [6].
Turning to `COc1ccc(NC(=O)Nc2ccccc2SCCSc2ccccc2NC(=O)Nc2ccc(OC)cc2)cc1`, the Activity entry in the data set with Mus musculus [7], in the data set with Mus musculus [11] and in the data set with Mus musculus [12] was “Non-toxic” in each case. For the same compound, the inhibition in vivo at 50 mg/kg was 39.2% in the data set with Rattus norvegicus [8], 38.4% in the data set on Rattus norvegicus [9], 35.2% with Rattus norvegicus [10] and 51.9% in the data set on Rattus norvegicus [1]. For the same compound, the Ratio in the data set with Rattus norvegicus [2] is given as 0.9.
Compound `S=C(Nc1ccccc1)Nc1ccccc1SCCSc1ccccc1NC(=S)Nc1ccccc1` yielded an inhibition in vivo at 50 mg/kg in the data set on Rattus norvegicus [1] of 43.3%. Besides, the Ratio in the data set with Rattus norvegicus [2] amounted to 0.75.
Taken in the same sequence, the figures for `O=C(Nc1ccc(Cl)c(Cl)c1)Nc1ccccc1SCCSc1ccccc1NC(=O)Nc1ccc(Cl)c(Cl)c1` were 7.1% and 0.12.
Turning to `O=C1Nc2ccc(cc2)NC(=O)Nc2ccccc2SCCCSc2ccccc2N1`, the Activity result in the data set with Mus musculus [7], with Mus musculus [11] and in the data set on Mus musculus [12] was “Non-toxic” in each case. For the same compound, the inhibition in vivo at 50 mg/kg with Rattus norvegicus [8] is 46.6%; with Rattus norvegicus [9] it was 44%; in the data set with Rattus norvegicus [10], 45.4%; in the data set with Rattus norvegicus [1] it was 48.9%. Moreover, the Ratio in the data set on Rattus norvegicus [2] is 0.85.
The compound `CCNC(=O)Nc1ccccc1SCCSc1ccccc1NC(=O)NCC` gave an inhibition in vivo at 50 mg/kg in the data set with Rattus norvegicus [1] of 33.1%. The Ratio in the data set with Rattus norvegicus [2] was 0.57.
Turning to `O=C(Nc1ccccc1)Nc1ccccc1SCCSc1ccccc1NC(=O)Nc1ccccc1`, the inhibition in vivo at 50 mg/kg in the data set on Rattus norvegicus [1] was 32.8%. Besides, the Ratio in the data set with Rattus norvegicus [2] was found to be 0.57.
In the case of `COc1ccc(NC(=O)Nc2ccccc2SCCCSc2ccccc2NC(=O)Nc2ccc(OC)cc2)cc1`, the inhibition in vivo at 50 mg/kg with Rattus norvegicus [1] is 35%. Moreover, the Ratio in the data set with Rattus norvegicus [2] turned out to be 0.61.
The corresponding values for `O=C1Nc2ccc(cc2)NC(=O)Nc2ccccc2SCCSc2ccccc2N1` are 34.9% and 0.61.
